The results in this text go back to ChEMBL document CHEMBL1151458, “Comparative analysis of the bactericidal activities of amphibian peptide analogues against multidrug-resistant nosocomial bacterial strains” (2008).

The subject of experiment [1] is Enterococcus faecium. Put plainly: Bactericidal activity against Enterococcus faecium isolate 5 with AMP-AMC-CIP-CLI-ERY-GEN-KAN-LVX-SXT-TEC-VAN resistance phenotype assessed as concentration required for >= 3 log10 CFU/ml reduction in viable bacteria in sodium phosphate buffer at pH 7.4 after 1.5 hrs by liquid microdilution assay. The experiment is classed as functional. Summed up:
(§1)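 Clinical multidrug-resistant isolates grown to mid-log in tryptone soy broth and stored frozen. Exponential cells resuspended in 10 mM sodium phosphate buffer, pH 7.4, at 1 × 10^7 CFU/ml; 10 μl incubated with graded peptide concentrations in 100 μl at 37°C for 1.5 h. Plated on tryptone soy agar, CFU read after 24 h at 37°C. Peptide stocks in 20% ethanol.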

The subject of experiment [2] is Pseudomonas aeruginosa. Put plainly: Bactericidal activity against Pseudomonas aeruginosa isolate 1 with AMP-CFZ-CIP-CTX-CXM-GEN-LVX-SXT-TET resistance phenotype assessed as concentration required for >= 3 log10 CFU/ml reduction in viable bacteria in sodium phosphate buffer at pH 7.4 after 1.5 hrs by liquid microdilution assay. The experiment is classed as functional. The essentials: as §1
On the technique in general: Broth dilution looks for growth in wells or tubes with falling amounts of substance.

For experiment [3], the system named is Stenotrophomonas maltophilia. Put plainly: Bactericidal activity against Stenotrophomonas maltophilia isolate 2 with AMK-CIP-CTX-IPM-MEM-SAM-TZP resistance phenotype assessed as concentration required for >= 3 log10 CFU/ml reduction in viable bacteria in 40% heat-inactivated human serum after 1.5 hrs by liquid microdilution assay. It is filed as functional. Summed up: (§2)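 The buffer microdilution kill assay (1 × 10^7 CFU/ml mid-log cells, 10 μl in 100 μl, 37°C, 1.5 h, CFU on tryptone soy agar after 24 h) with serum added to 20% or 40% final. Serum was pooled from five healthy donors, clotted at room temperature, spun at 300 × g and heat-inactivated at 56°C for 30 min.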

The subject of experiment [4] is Stenotrophomonas maltophilia. Put plainly: Bactericidal activity against Stenotrophomonas maltophilia isolate 2 with AMK-CIP-CTX-IPM-MEM-SAM-TZP resistance phenotype assessed as concentration required for >= 3 log10 CFU/ml reduction in viable bacteria in sodium phosphate buffer at pH 7.4 after 1.5 hrs by liquid microdilution assay. The experiment is classed as functional. Summed up:
as §1

For experiment [5], the system named is Pseudomonas aeruginosa. Briefly: Bactericidal activity against Pseudomonas aeruginosa isolate 1 with AMP-CFZ-CIP-CTX-CXM-GEN-LVX-SXT-TET resistance phenotype assessed as concentration required for >= 3 log10 CFU/ml reduction in viable bacteria in 40% heat-inactivated human serum after 1.5 hrs by liquid microdilution assay. The experiment is classed as functional. Summed up: as §2

The test system of experiment [6] is Acinetobacter baumannii. Briefly: Antimicrobial activity against Acinetobacter baumannii isolate 3 with AMP-AMC-CFZ-CIP-IPM-SXT-TET-TOB resistance phenotype assessed as time to kill at bactericidal concentration. The experiment is classed as functional. The essentials: (§3)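 Time-kill in 10 mM sodium phosphate buffer, pH 7.4: 1 × 10^7 CFU/ml mid-log clinical isolate (10 μl) exposed at 37°C to peptide at the 1.5-h bactericidal concentration or twofold that, in 100 μl. Samples taken from 2 min onward, plated on tryptone soy agar, CFU counted after 24 h at 37°C. Killing taken as ≥3 log10 CFU/ml drop.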

Experiment [7] deals with Staphylococcus aureus. Briefly: Bactericidal activity against Staphylococcus aureus isolate 1 with AMC-AMP-CIP-ERY-GEN-OXA-RIF resistance phenotype assessed as concentration required for >= 3 log10 CFU/ml reduction in viable bacteria in sodium phosphate buffer at pH 7.4 after 1.5 hrs by liquid microdilution assay. It is filed as functional. The essentials:
as §1

The test system of experiment [8] is Staphylococcus aureus. Put plainly: Antimicrobial activity against Staphylococcus aureus isolate 1 with AMC-AMP-CIP-ERY-GEN-OXA-RIF resistance phenotype at twofold the bactericidal concentration within 30 mins. The experiment is classed as functional, organism-based. The essentials:
as §3

Experiment [9] concerns Enterococcus faecium. Briefly: Bactericidal activity against Enterococcus faecium isolate 3 with AMP-CIP-CTX-ERY-GEN-LVX-SXT-TEC-VAN resistance phenotype assessed as concentration required for >= 3 log10 CFU/ml reduction in viable bacteria in 20% heat-inactivated human serum after 1.5 hrs by liquid microdilution assay. The experiment is classed as functional. Summed up: as §2

Experiment [10] has as its system Enterococcus faecium. Put plainly: Bactericidal activity against Enterococcus faecium isolate 6 with AMP-AMC-CLI-CRO-CTX-CIP-ERY-GEN-KAN-LVX-SXT-VAN resistance phenotype assessed as concentration required for >= 3 log10 CFU/ml reduction in viable bacteria in sodium phosphate buffer at pH 7.4 after 1.5 hrs by liquid microdilution assay. The experiment is classed as functional. The essentials: as §1

Experiment [11] has as its system Enterococcus faecium. Briefly: Antimicrobial activity against Enterococcus faecium isolate 3 with AMP-CIP-CTX-ERY-GEN-LVX-SXT-TEC-VAN resistance phenotype assessed as time to kill at twofold the bactericidal concentration. The experiment is classed as functional, organism-based. The essentials:
as §3

Activity calls are given as the source filed them. The rule behind the calls is not given here.

Regarding H-GIFSKLAGKKLKNLLISG-NH2, the Activity worked out at 2 µM in experiment [1]; 1 µM in experiment [2]; 16 µM in experiment [3]; 0.5 µM in experiment [4]; 128 µM in experiment [5]; 32 µM in [7]. Moreover, the values for the Activity in experiment [9] and in experiment [10] were 32 µM and 2 µM, respectively. Besides, in experiment [6], the Time is given as 2 min. Further, the outcome in experiment [8] and in [11] was inactive.
